Source: ChEMBL document CHEMBL4387703, “Lead optimization and biological evaluation of fragment-based cN-II inhibitors” (Eur J Med Chem, 2019)
Calls of active or inactive are those of the source. The calls are words filed in the database; no cut-off is given here.

What was measured:
[1] = biological target: 5'-nucleotidase (Homo sapiens) (UniProt P21589); test: Inhibition of recombinant cN-II (unknown origin) assessed as reduction in inorganic phosphate production at 200 uM pre-incubated for 10 mins followed by addition of IMP as substrate and measured after 5 mins by malachite green based assay relative to control
Chain of 5'-nucleotidase (Homo sapiens) (P21589 whole entry): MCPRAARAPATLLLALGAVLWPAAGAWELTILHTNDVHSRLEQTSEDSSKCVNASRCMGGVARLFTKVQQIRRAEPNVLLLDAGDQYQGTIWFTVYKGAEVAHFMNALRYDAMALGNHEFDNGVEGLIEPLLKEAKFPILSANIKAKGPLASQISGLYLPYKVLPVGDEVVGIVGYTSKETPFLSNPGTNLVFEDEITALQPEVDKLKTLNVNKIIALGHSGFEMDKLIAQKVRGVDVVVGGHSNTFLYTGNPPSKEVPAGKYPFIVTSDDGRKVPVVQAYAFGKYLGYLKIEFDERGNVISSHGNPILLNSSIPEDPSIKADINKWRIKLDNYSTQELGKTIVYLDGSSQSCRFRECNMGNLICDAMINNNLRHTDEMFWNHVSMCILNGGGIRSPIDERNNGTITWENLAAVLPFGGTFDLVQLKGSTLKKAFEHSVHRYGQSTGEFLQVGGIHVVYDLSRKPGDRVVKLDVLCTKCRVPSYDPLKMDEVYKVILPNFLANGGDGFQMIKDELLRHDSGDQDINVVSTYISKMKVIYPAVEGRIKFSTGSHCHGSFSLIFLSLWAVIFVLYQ
In short: (§1)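 Purified recombinant cN-II (0.1 μM final) in 50 mM imidazole pH 6.5, 500 mM NaCl and 10 mM MgCl2 was preincubated on ice with compound for 10 min. IMP (50 μM, equimolar Mg) was then added for 5 min at 37 °C.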

[2] = biological target: 5'-nucleotidase (Homo sapiens) (UniProt P21589); test: Inhibition of recombinant cN-II (unknown origin) assessed as reduction in inorganic phosphate production at 1 mM pre-incubated for 10 mins followed by addition of IMP as substrate and measured after 5 mins by malachite green based assay relative to control; in short: as §1
[3] = biological target: T1, 5'-nucleotidase (Rattus norvegicus) (UniProt P21588); test: Inhibition of purified rat liver 5'-nucleotidase using IMP as substrate assessed as reduction in substrate dephosphorylation at 2 to 6 mM
T1 sequence (whole entry): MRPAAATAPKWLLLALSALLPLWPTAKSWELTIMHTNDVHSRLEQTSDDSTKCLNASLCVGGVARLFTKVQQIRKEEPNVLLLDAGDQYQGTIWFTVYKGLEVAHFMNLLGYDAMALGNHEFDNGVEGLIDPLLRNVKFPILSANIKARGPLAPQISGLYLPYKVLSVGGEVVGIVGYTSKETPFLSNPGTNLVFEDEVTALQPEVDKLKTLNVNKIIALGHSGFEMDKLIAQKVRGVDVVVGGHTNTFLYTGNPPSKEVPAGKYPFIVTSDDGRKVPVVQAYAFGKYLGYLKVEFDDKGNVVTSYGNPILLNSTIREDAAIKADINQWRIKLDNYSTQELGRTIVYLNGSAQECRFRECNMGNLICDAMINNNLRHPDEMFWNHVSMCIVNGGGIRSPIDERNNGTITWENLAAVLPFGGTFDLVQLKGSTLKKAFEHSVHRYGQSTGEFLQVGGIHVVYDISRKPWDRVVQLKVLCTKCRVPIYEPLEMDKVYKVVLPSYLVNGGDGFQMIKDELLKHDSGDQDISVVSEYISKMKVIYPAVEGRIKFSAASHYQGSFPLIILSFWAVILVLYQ

[4] = biological target: T1, 5'-nucleotidase (Rattus norvegicus); test: Inhibition of purified rat liver 5'-nucleotidase using IMP as substrate assessed as reduction in substrate dephosphorylation at 7 to 10 mM

Row | inhibition [1] [%] | SMILES | further results
1 | 60 | O=C(Nc1ncnc2[nH]cnc12)c1cccc(-c2ccc(-c3nn[nH]n3)cc2)c1 | 
2 |  | Nc1ncnc2c1ncn2Cc1ccccc1 | inhibition [2]: 23%
3 | 30 | O=C(Nc1ncnc2[nH]cnc12)c1ccccc1-c1ccc(-c2nn[nH]n2)cc1 | 
4 |  | Nc1ncnc2c1ncn2COCc1ccccc1 | inhibition [2]: 13%
5 |  | CC(C)CSC[C@H]1O[C@@H](n2cnc3c(N)ncnc32)[C@H](O)[C@@H]1O | inhibition [3]: 50%
6 | 52 | O=C(Nc1ncnc2ncn(Cc3ccccc3)c12)c1cccc(-c2ccccc2)c1 | 
7 | 27 | CCOC(=O)Cn1cnc2c(NC(=O)c3ccc(-c4ccccc4-c4nn[nH]n4)cc3)ncnc21 | 
8 | 50 | O=C(Nc1ncnc2ncn(COCc3ccccc3)c12)c1cccc(-c2ccccc2)c1 | 
9 | 62 | O=C(O)Cn1cnc2c(NC(=O)c3cccc(-c4ccccc4)c3)ncnc21 | 
10 | 34 | O=C(Nc1ncnc2c1ncn2COCc1ccccc1)c1cccc(-c2ccccc2)c1 | 
11 | 49 | O=C(Nc1ncnc2nc[nH]c12)c1cccc(-c2cccc(-c3cn(CP(=O)(O)O)cn3)c2)c1 | 
12 | 50 | O=C(Nc1ncnc2[nH]cnc12)c1cccc(-c2cccc(-c3nn[nH]n3)c2)c1 | 
13 | 47 | CCOP(=O)(Cn1cnc2c(NC(=O)c3cccc(-c4ccccc4)c3)ncnc21)OCC | 
14 | 3 | CCOC(=O)Cn1cnc2c(N)ncnc21 | 
15 | 62 | CC(=O)OCCn1cnc2c(NC(=O)c3cccc(-c4ccccc4)c3)ncnc21 | 
16 | 68 | O=C(Nc1ncnc2[nH]cnc12)c1cccc(-c2ccccc2)c1 | 
17 | 10 | O=C(Nc1ncnc2[nH]cnc12)c1ccc(-c2ccccc2-c2nn[nH]n2)cc1 | 
18 | 60 | CCOC(=O)Cn1cnc2c(NC(=O)c3cccc(-c4ccccc4)c3)ncnc21 | 
19 |  | CC(C)CSC[C@H]1O[C@@H](n2cnc3c(=O)[nH]cnc32)[C@H](O)[C@@H]1O | inhibition [4]: 50%
20 | 57 | O=C(Nc1ncnc2c1ncn2Cc1ccccc1)c1cccc(-c2ccccc2)c1 | 
21 | 27 | O=C(Nc1ncnc2[nH]cnc12)c1cccc(-c2ccccc2-c2nn[nH]n2)c1 | 
22 | 75 | CCOP(=O)(O)Cn1cnc(-c2cccc(-c3cccc(C(=O)Nc4ncnc5nc[nH]c45)c3)c2)c1 | 
23 | 60 | CCOP(=O)(O)Cn1cnc(-c2cccc(-c3cccc(C(=O)Nc4ncnc5ncn(COCc6ccccc6)c45)c3)c2)c1 | 
24 |  | CCOP(=O)(Cn1cnc2c(N)ncnc21)OCC | inhibition [2]: inactive
25 |  | Nc1ncnc2ncn(Cc3ccccc3)c12 | inhibition [2]: 26%
26 |  | CC(=O)OCCn1cnc2c(N)ncnc21 | inhibition [2]: inactive
27 | 46 | O=C(Nc1ncnc2c1ncn2CCO)c1cccc(-c2ccccc2)c1 | 
28 |  | Nc1ncnc2ncn(COCc3ccccc3)c12 | inhibition [2]: inactive
